From ChEMBL document CHEMBL1122793, “Synthesis, characterization, and properties of a group of platinum (IV) complexes” (J Med Chem, 1984) come the findings set out here.

Holding throughout (assay type): functional, cell-based
Holding throughout (conditions): Mus musculus

The subject of assay [1] is L1210. Put plainly: Compound was evaluated for antitumor activity against 10e 6 L1210 cells implanted intraperitoneally into mice after treatment on day 1. In outline:
(§1)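 Mice received 10⁶ L1210 ascites cells ip and were treated ip on day 1 only. Treatment groups had six mice. The optimal dose was recorded in mg/kg, and activity was recorded as the maximum percent T/C, as defined in ref 9.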

For assay [2], the system named is L1210. Put plainly: Compound was evaluated for antitumor activity against 10e 6 L1210 cells implanted intraperitoneally into mice after treatment on day 1(reference 9). In outline: as §1
In assay [3] the test system is L1210. Put plainly: Compound was evaluated for antitumor activity against 10e 6 L1210 cells implanted intraperitoneally into mice after treatment on days 1-5. In outline: (§2)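 Mice were implanted ip with 10⁶ L1210 ascites cells and treated ip on days 1-5, with the dose given in mg/kg per injection. Groups had six mice each. The read-out was the optimal dose and the maximum percent T/C, as defined in ref 9.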

The test system of assay [4] is L1210. Put plainly: Compound was evaluated for antitumor activity against 10e 6 L1210 cells implanted intraperitoneally into mice after treatment on days 1-9.
The test system of assay [5] is L1210. Put plainly: Compound was evaluated for antitumor activity against 10e 6 L1210 cells implanted intraperitoneally into mice after treatment on day 1(maximum percentage toxicity). An outline of the steps:
as §1

The test system of assay [6] is L1210. Put plainly: Compound was evaluated for antitumor activity against 10e 6 L1210 cells implanted intraperitoneally into mice after treatment on day 1(maximum percentage toxicity)(reference 9). In outline: as §1
The subject of assay [7] is L1210. Put plainly: Compound was evaluated for antitumor activity against 10e 6 L1210 cells implanted intraperitoneally into mice after treatment on days 1-5 (maximum percentage toxicity). An outline of the steps:
as §2

For assay [8], the system named is L1210. Kind of assay: Compound was evaluated for antitumor activity against 10e 6 L1210 cells implanted intraperitoneally into mice after treatment on days 1-9 (maximum percentage toxicity).

One may read the T/C as the result in the treated group divided by that in the control group, in per cent. On to Dichloro-diammonium-platinum, for which the Optimal dose in assay [1] turned out to be 48 mg/kg; in assay [2], 120 mg/kg; in assay [3] it was 12 mg/kg; in assay [4] it was 20 mg/kg. Further, the T/C worked out at 150% in assay [5], 164% in assay [6], 157% in assay [7] and 193% in assay [8].

Consider Dichloro-dibromo-diammonium platinum, for which the figures for the Optimal dose in assay [1] and in assay [3] were 12 mg/kg and 0.75 mg/kg, respectively. For the same substance, the T/C in assay [5] is 136%; in assay [7], 129%.

Tetrachloro-diammonium platinum: the Optimal dose in assay [1] turned out to be 32 mg/kg; in assay [3], 4 mg/kg. The values for the T/C in assay [5] and in assay [7] were 121% and 114%, respectively.
